# A selection: hits, their analogues and other compounds. The true share with any hit is near 3.8%.
# FGF22 binding: binders of human FGF22 protein, primary screen, FGF22 synaptogenesis inhibitor project, biophysical, thermal shift, single point. Fibroblast growth factor 22 (Homo sapiens), Q9HCT0. recombinant FGF22 thermal shift, SYPRO orange fluorescence; percent of sucrose octasulfate shift, DMSO zero. activity (Tm shift, normalised), % at 9.99 µM. actives 1.5% (n = 340,000);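 active = mean Tm shift, scaled 0 neutral to 100 positive control, at about 1.3% or above, every replicate too, limit read from the data; inconclusive = no clear call, values can overlap the other calls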
# Target sequence (Q9HCT0 whole entry, looked up): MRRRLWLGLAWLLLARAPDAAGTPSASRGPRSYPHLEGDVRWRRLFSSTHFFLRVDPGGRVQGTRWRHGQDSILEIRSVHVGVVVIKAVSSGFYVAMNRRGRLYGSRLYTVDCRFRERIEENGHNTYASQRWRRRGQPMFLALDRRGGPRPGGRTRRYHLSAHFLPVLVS
# ARNT-TACC3 inh: disruptors of ARNT/TACC3 protein interaction, primary screen, biochemical, AlphaScreen, single concentration | Transforming acidic coiled-coil-containing protein 3 (Homo sapiens), Q9Y6A5 | AlphaScreen His-ARNT PAS-B/GST-TACC3 binding, luminescence; TACC3 fragment carries E629A point mutation | inhibition, % at 9.99 µM | actives 0.66% (n = 390,000) | AID 623870, 2012;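 active = mean inhibition of replicates at least 50% and at least half of replicates each reaching 50%; inconclusive = half or more replicates reach 50% but mean below 50%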
# SIRT5 block: SIRT5 desuccinylase inhibitors, primary screen, biochemical, fluorescence imaging, single point, set 5; NAD-dependent protein deacylase sirtuin-5, mitochondrial (Homo sapiens), Q9NXA8; Purified SirT5, succinyl-peptide AMC, trypsin-coupled fluorescence; inhibition, % at 15 µM; actives 1.1% (n = 330,000); AID 652115, 2013; in the data active = inhibition above about 15%; inconclusive = no clear call, values can overlap the other calls
# Target sequence (Q9NXA8 whole entry, looked up): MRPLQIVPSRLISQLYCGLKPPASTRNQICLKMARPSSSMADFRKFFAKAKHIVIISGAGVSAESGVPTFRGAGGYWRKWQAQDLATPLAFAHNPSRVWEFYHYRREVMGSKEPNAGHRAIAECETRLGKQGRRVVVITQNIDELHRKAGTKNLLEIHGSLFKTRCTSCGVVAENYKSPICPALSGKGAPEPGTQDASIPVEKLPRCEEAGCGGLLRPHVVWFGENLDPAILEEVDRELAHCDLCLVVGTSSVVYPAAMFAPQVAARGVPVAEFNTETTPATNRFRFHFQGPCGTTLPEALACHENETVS
# Xi reactivation: activators of inactive X chromosome reactivation, primary screen, imaging, XiGFP fibroblasts, GFP high-content imaging, set 2 | XiGFP mouse fibroblasts, % GFP-positive cells imaging, 3 d; cells co-treated with 5-aza-dC sensitizer; scaled so ellipticine positive control = 100% | activation, % at 7.58 µM | actives 0.055% (n = 360,000) | AID 743238, 2013;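 active = mean normalized replicate activation at least 10% and every replicate at or above 10%; inconclusive = only one of the two criteria met; inactive = mean below 10% and not all replicates reach 10%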
#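 System: XiGFP fibroblasts, SV40-immortalized. Medium: DMEM plus 5-aza-dC sensitizer. Doses: single point. Timing: 3 d treatment, 15 min room-temperature fixation. Control set: ellipticine 6 µM.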
# DENV2 CPE: inhibitors of DENV2 cytopathic effect, primary screen, cell-based, plate reader, single concentration; CPE inhibition, % at 9.99 µM; AID 651640, 2012; actives 1.7% (n = 350,000); DENV2-infected cells, cytopathic effect rescue; in the data active = CPE inhibition above about 20%, passing the limit was not always enough; inconclusive = no clear call, values can overlap the other calls; tested in BHK-21 cells
# FN deposition inh: inhibitors of fibronectin matrix deposition, primary screen, AH1F cells, Alexa488-fibronectin fluorescence, plate reader; AH1F fibroblasts, overnight; inhibition, % at 12.6 µM; actives 0.086% (n = 350,000); AID 743247, 2014;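 active = mean inhibition across replicates of 30% or more, regardless of how many single replicates reach that level; inconclusive = mean under 30% yet at least half of replicates reach 30%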
#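 Assay system: AH1F fibroblast monolayer, labelled fibronectin deposition. Amount: 10000 cells per well. Also added: labelled fibronectin 24 nM. Compound: single-point pinned compound. Incubation: cell attachment 1 h, compound and FN exposure overnight. Detection: fluorescence after three HBSS washes, excitation 485 nm, emission 525 nm. Read-out: inhibition of fibronectin deposition signal.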
# Numbers stand for hits; - = inactive; ? = inconclusive; . = not tested or not shown; ! = not active in a repeat.
SMILES,FGF22 binding,ARNT-TACC3 inh,SIRT5 block,Xi reactivation,DENV2 CPE,FN deposition inh
CCOC(=O)C1(CCOc2ccccc2)CCN(Cc2ccc(OCCO)cc2)CC1,-,-,22,-,?,-
CCc1cc(CNC(=O)CCc2nnc(Cc3cccc(C)c3)o2)on1,-,-,-,-,-,-
Cc1cc(S(=O)(=O)Nc2ccc(C(=O)NCC3CCCO3)cc2)ccc1F (stereo not given),-,.,.,-,-,-
Cn1cnnc1Sc1cc(N2CCN(S(=O)(=O)c3ccccc3)CC2)ccc1[N+](=O)[O-],44.7,-,-,-,-,-
COCC(=O)N(C)C[C@H]1Oc2cc(-c3ccncc3)ccc2S(=O)(=O)N([C@H](C)CO)C[C@H]1C,-,-,-,-,74.4,-
O=C(NCc1ccccc1)[C@@H]1[C@@H](CO)[C@@H]2Cn3c(cccc3=O)[C@H]1N2Cc1ccccn1,-,-,-,-,40,.
C[C@@H]1CN([C@H](C)CO)C(=O)c2cccc(NC(=O)C3CC3)c2O[C@H]1CN(C)Cc1ccc(-c2ccccc2)cc1,-,-,-,-,-,.
CSCCC(NC(=O)c1ccccc1Cl)C(=O)NNC(=O)c1csc(N2CCOCC2)n1 (stereo not given),-,-,-,-,-,-
O=C(C1CCN(Cc2cn[nH]c2-c2ccc(F)cc2F)CC1)N1CCOCC1,44.1,-,-,-,-,.
N#C[C@@H]1[C@H](c2ccccc2-c2cccc(F)c2)[C@H](CO)N1C(=O)C1CCCC1,.,.,-,-,37,-
C[C@H](NC(=O)[C@@H]1[C@@H](CO)[C@@H]2Cn3c(cccc3=O)[C@H]1N2Cc1ccccc1)c1ccccc1,-,-,19,-,-,.
COc1ccc(NC(=O)C2CCCN2S(=O)(=O)c2ccc3c(c2)CCC(=O)N3)c(OC)c1 (stereo not given),-,-,.,-,37,-
O=S(=O)(c1cccc2cccnc12)N1CCN(c2ccccn2)CC1,42.9,-,-,-,-,-
CNC[C@H]1OCCCC[C@@H](C)Oc2ccc(NC(=O)Cc3ccccc3)cc2C(=O)N([C@H](C)CO)C[C@H]1C,-,-,-,-,-,.
CCN1[C@@H]2Cn3c(ccc(/C=C/c4ccccc4)c3=O)[C@H]1[C@@H](C(=O)NC1Cc3ccccc3C1)[C@@H]2CO,.,.,-,-,32.1,.
Cc1ccc(C(=O)O)cc1NC(=S)NC(=O)c1ccc(-c2ccccc2)cc1,43,.,-,-,-,-
O=C1OC(=O)c2c(Br)c(Br)c(Br)c(Br)c21,-,.,.,.,38.9,.
CCOC(=O)CN1CC23C=CC(O2)C(C(=O)NCCc2ccccc2)C3C1=O (stereo not given),-,-,.,-,22,-
Cc1ccccc1-c1ccc([C@H]2[C@@H](CO)N3CCCCN(CC4CC4)C[C@H]23)cc1,-,-,-,-,-,.
Cc1cc(C)n2nc(C)c(Br)c2n1,44,-,-,-,-,-
C[C@H](CO)N1C[C@H](C)[C@H](CN(C)Cc2ccc(C(F)(F)F)cc2)Oc2ccc(NS(=O)(=O)c3ccc(F)cc3)cc2CC1=O,-,-,-,-,-,.
COCCCN1C(=O)C(CC(=O)NC(c2ccccc2)c2ccccc2)CC(C(=O)N(C(C)C)C(C)C)=C1C (stereo not given),-,.,-,-,57,-
